Data published in ChEMBL document CHEMBL1136923, “Highly potent, orally available anti-inflammatory broad-spectrum chemokine inhibitors” (J Med Chem, 2009).

What was measured:
Mus musculus [1] = assay: Antiinflammatory activity in mouse assessed as inhibition of LPS-induced TNFalpha upregulation at 0.016 mg, po measured 2 hrs after LPS challenge; format: functional
Outline: (§1)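 Murine sublethal endotoxemia: LPS given intraperitoneally, with serum TNF-α measured 2 h after the LPS injection as the end point. Compound was given subcutaneously or orally. Vehicle was 0.6% DMSO and 1% carboxymethylcellulose (final concentrations) in sterile water. Effect is reported as % relative to control.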

Mus musculus [2] = assay: Antiinflammatory activity in mouse assessed as inhibition of LPS-induced TNFalpha upregulation at 0.61 ug, po measured 2 hrs after LPS challenge; format: functional; outline: as §1
Mus musculus [3] = assay: Antiinflammatory activity in po dosed mouse assessed as inhibition of LPS-induced TNFalpha upregulation measured 2 hrs after LPS challenge; format: functional
[4] = biological target: C-C chemokine receptor type 2 (Homo sapiens) (UniProt P41597); assay: Antagonist activity at CCR2 in human THP1 cells assessed as inhibition of CCL2-induced chemotaxis after 2 hrs by microtiter format trans-well migration assay; format: functional, cell-based; conditions: THP-1
Outline: (§2)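 Microtiter trans-well migration assay in Gey's balanced salt solution with 1 mg/mL endotoxin-free BSA, no fetal calf serum. Migration ran 2 h at 37 °C. Compounds dissolved in DMSO and added to both top and bottom compartments, final DMSO 1%.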

Mus musculus [5] = assay: Antiinflammatory activity in mouse assessed as inhibition of LPS-induced TNFalpha upregulation at 0.013 ug, sc measured 2 hrs after LPS challenge; format: functional; outline: as §1
Mus musculus [6] = assay: Antiinflammatory activity in po dosed mouse assessed as inhibition of LPS-induced TNFalpha upregulation measured 2 hrs after LPS challenge relative to control; format: functional
Outline: (§3)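 Murine sublethal LPS endotoxemia screen. LPS is injected intraperitoneally and serum TNF-α is measured 2 h later as the end point. Compound is given subcutaneously or orally in a vehicle of 0.6% DMSO plus 1% carboxymethylcellulose (final concentrations) in sterile water. Values are % relative to control.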

Mus musculus [7] = assay: Antiinflammatory activity in sc dosed mouse assessed as inhibition of LPS-induced TNFalpha upregulation measured 2 hrs after LPS challenge relative to control; format: functional; outline: as §3
Mus musculus [8] = assay: Antiinflammatory activity in mouse assessed as inhibition of LPS-induced TNFalpha upregulation at 0.013 mg, sc measured 2 hrs after LPS challenge; format: functional; outline: as §1
[9] = biological target: C-C chemokine receptor type 2 (Homo sapiens) (UniProt P41597); assay: Antagonist activity at CCR2 in human THP1 cells assessed as inhibition of CCL2-induced chemotaxis at 100 nM after 2 hrs by microtiter format trans-well migration assay; format: functional, cell-based; conditions: THP-1; outline: as §2
Mus musculus [10] = assay: Antiinflammatory activity in mouse assessed as inhibition of LPS-induced TNFalpha upregulation at 0.0013 mg, sc measured 2 hrs after LPS challenge; format: functional; outline: as §1
Mus musculus [11] = assay: Antiinflammatory activity in mouse assessed as inhibition of LPS-induced TNFalpha upregulation at 0.0023 ug, po measured 2 hrs after LPS challenge; format: functional; outline: as §1
[12] = biological target: C-C chemokine receptor type 2 (Homo sapiens) (UniProt P41597); assay: Antagonist activity at CCR2 in human THP1 cells assessed as inhibition of CCL2-induced chemotaxis at 0.1 nM after 2 hrs by microtiter format trans-well migration assay; format: functional, cell-based; conditions: THP-1; outline: as §2
[13] = biological target: C-C chemokine receptor type 2 (Homo sapiens) (UniProt P41597); assay: Antagonist activity at CCR2 in human THP1 cells assessed as inhibition of CCL2-induced chemotaxis at 1 nM after 2 hrs by microtiter format trans-well migration assay; format: functional, cell-based; conditions: THP-1; outline: as §2
Mus musculus [14] = assay: Antiinflammatory activity in mouse assessed as inhibition of LPS-induced TNFalpha upregulation at 0.0055 ug, sc measured 2 hrs after LPS challenge; format: functional; outline: as §1
[15] = Half life in Sprague-Dawley rat at 3 mg/kg, po administered as single dose; format: ADME, organism-based; set-up: dose 3 mg/kg, route oral; conditions: in vivo
Outline: (§4)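 Male Sprague-Dawley rats, three per compound, receive a single oral dose by gavage in 1% carboxymethylcellulose in 0.9% saline, with food and water ad libitum. Plasma is sampled from 5 to 480 min and drug is quantified by positive-mode LC/MS/MS after acetonitrile/formic acid extraction. The lower limit of quantitation is about 2 ng/mL. Exposure is AUC(0→t) by the linear/log trapezoidal rule, and F is oral fractional bioavailability.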

[16] = Half life in Sprague-Dawley rat at 1 mg/kg, iv administered as single dose; format: ADME, organism-based; set-up: dose 1 mg/kg, route intravenous; conditions: in vivo
Outline: (§5)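 Male Sprague-Dawley rats, three per compound, receive a single intravenous dose in 5% DMSO in 0.9% saline. Food and water are given ad libitum. Plasma is taken at 5, 15, 30, 60, 120, 180, 240 and 480 min. Drug is measured by LC/MS/MS after extraction with 0.1% formic acid in acetonitrile. The curve is back-extrapolated to time zero assuming an initial volume of 0.26 L/kg.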

[17] = Volume of distribution at steady state in Sprague-Dawley rat at 1 mg/kg, iv administered as single dose; format: ADME, organism-based; set-up: dose 1 mg/kg, route intravenous; conditions: in vivo, read-out: Vdss; outline: as §5
Mus musculus [18] = assay: Antiinflammatory activity in sc dosed mouse assessed as inhibition of LPS-induced TNFalpha upregulation measured 2 hrs after LPS challenge; format: functional
Mus musculus [19] = assay: Antiinflammatory activity in mouse assessed as inhibition of LPS-induced TNFalpha upregulation at 0.057 ug, po measured 2 hrs after LPS challenge; format: functional; outline: as §1
Mus musculus [20] = assay: Antiinflammatory activity in mouse assessed as inhibition of LPS-induced TNFalpha upregulation at 0.00013 mg, sc measured 2 hrs after LPS challenge; format: functional
Outline: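 Murine sublethal endotoxemia: LPS given intraperitoneally, serum TNF-α measured 2 h after LPS injection. Compound vehicle 0.6% DMSO plus 1% carboxymethylcellulose (final concentrations) in sterile water.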

[21] = biological target: C-C chemokine receptor type 2 (Homo sapiens) (UniProt P41597); assay: Antagonist activity at CCR2 in human THP1 cells assessed as inhibition of CCL2-induced chemotaxis at 10 nM after 2 hrs by microtiter format trans-well migration assay; format: functional, cell-based; conditions: THP-1; outline: as §2
[22] = AUC (0 to t) in Sprague-Dawley rat at 3 mg/kg, po administered as single dose; format: ADME, organism-based; set-up: dose 3 mg/kg, route oral; conditions: plasma
Outline: (§6)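 Male Sprague-Dawley rats, three per compound per route, single dose. IV vehicle 5% DMSO in 0.9% saline; oral gavage vehicle 1% carboxymethylcellulose in 0.9% saline; fed ad libitum. Plasma taken 5–480 min post-dose, extracted with 0.1% formic acid in acetonitrile, quantified by LC/MS/MS (positive mode). AUC(0–t) by linear/log trapezoidal rule; IV curve back-extrapolated assuming initial volume 0.26 L/kg.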

[23] = biological target: C-C chemokine receptor type 2 (Homo sapiens) (UniProt P41597); assay: Antagonist activity at CCR2 in human THP1 cells assessed as inhibition of CCL2-induced chemotaxis at 1000 nM after 2 hrs by microtiter format trans-well migration assay; format: functional, cell-based; conditions: THP-1; outline: as §2
[24] = Cmax in Sprague-Dawley rat at 3 mg/kg, po administered as single dose; format: ADME, organism-based; set-up: dose 3 mg/kg, route oral; conditions: in vivo; outline: as §4
[25] = Fractional bioavailability in Sprague-Dawley rat at 3 mg/kg, po administered as single dose; format: ADME, organism-based; conditions: in vivo; outline: as §4
[26] = AUC (0 to t) in Sprague-Dawley rat at 1 mg/kg, iv administered as single dose; format: ADME, organism-based, Plasma; set-up: dose 1 mg/kg, route intravenous; conditions: Sprague-Dawley, plasma; outline: as §6
[27] = biological target: C-C chemokine receptor type 2 (Homo sapiens) (UniProt P41597); assay: Antagonist activity at CCR2 in human THP1 cells assessed as inhibition of CCL2-induced chemotaxis at 0.01 nM after 2 hrs by microtiter format trans-well migration assay; format: functional, cell-based; conditions: THP-1; outline: as §2
Mus musculus [28] = assay: Antiinflammatory activity in mouse assessed as inhibition of LPS-induced TNFalpha upregulation at […], sc measured 2 hrs after LPS challenge; format: functional; outline: as §1
Mus musculus [29] = assay: Antiinflammatory activity in mouse assessed as inhibition of LPS-induced TNFalpha upregulation at 0.016 ug, po measured 2 hrs after LPS challenge; format: functional; outline: as §1
Mus musculus [30] = assay: Antiinflammatory activity in mouse assessed as inhibition of LPS-induced TNFalpha upregulation at 450 pg, po measured 2 hrs after LPS challenge; format: functional; outline: as §1
[31] = Clearance in Sprague-Dawley rat at 1 mg/kg, iv administered as single dose; format: ADME, organism-based; set-up: dose 1 mg/kg, route intravenous; conditions: in vivo; outline: as §5

Sequence of C-C chemokine receptor type 2 (Homo sapiens) (P41597 whole entry, looked up): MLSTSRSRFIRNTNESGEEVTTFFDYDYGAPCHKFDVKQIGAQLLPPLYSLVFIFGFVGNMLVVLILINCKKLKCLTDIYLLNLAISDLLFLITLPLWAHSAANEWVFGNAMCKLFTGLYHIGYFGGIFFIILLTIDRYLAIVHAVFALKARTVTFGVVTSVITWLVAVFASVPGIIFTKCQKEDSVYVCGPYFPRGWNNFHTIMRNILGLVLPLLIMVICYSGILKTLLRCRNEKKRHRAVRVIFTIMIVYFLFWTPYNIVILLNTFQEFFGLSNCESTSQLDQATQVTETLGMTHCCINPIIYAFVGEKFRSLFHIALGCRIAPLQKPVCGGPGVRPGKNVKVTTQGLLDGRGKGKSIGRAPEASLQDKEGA

## CC(C)(C)C(=O)N[C@H]1CCCCNC1=O
Mus musculus [1]
  inhibition (INH): 83%
Mus musculus [2]
  inhibition (INH): 80%
Mus musculus [3]
  ED50: 0.1 µg/kg
[4]
  ED50: 0.04 nM
Mus musculus [5]
  inhibition (INH): 80%
Mus musculus [6]
  inhibition (INH): 80%
Mus musculus [7]
  inhibition (INH): 90%
Mus musculus [8]
  inhibition (INH): 91%
[9]
  inhibition: 101%
Mus musculus [10]
  inhibition (INH): 94%
Mus musculus [11]
  inhibition (INH): 41%
[12]
  inhibition: 80%
[13]
  inhibition: 101%
Mus musculus [14]
  inhibition (INH): 73%
[15]
  half-life: 2.8 h
[16]
  half-life: 2.02 h
[17]
  Vd: 0.7 L/kg
Mus musculus [18]
  ED50: 0.1 µg/kg
Mus musculus [19]
  inhibition (INH): 76%
Mus musculus [20]
  inhibition (INH): 81%
[21]
  inhibition: 102%
[22]
  AUC(0-t): 8220 ng·h/mL
[23]
  inhibition: 102%
[24]
  Cmax: 989 ng/mL
[25]
  bioavailability: 71%
[26]
  AUC(0-t): 3860 ng·h/mL
[27]
  inhibition: 33%
Mus musculus [28]
  inhibition (INH): 44%
Mus musculus [29]
  inhibition (INH): 70%
Mus musculus [30]
  inhibition (INH): 43%
[31]
  clearance: 6.8 mL/min/kg
